These results are taken from ChEMBL document CHEMBL3745639, “Structure-activity relationships for lipoprotein lipase agonists that lower plasma triglycerides in vivo” (Eur J Med Chem, 2015).

For orientation: EC50 means the concentration that produces a half-maximal response. A lower EC50 goes with a more potent agent. The half-life is how long it takes for the measured level to halve. High values mean slow decline, low ones rapid decline. What is called Papp B→A is how fast a substance crosses the layer from the basolateral side.

Each structure is given as a SMILES string. Active and inactive are the calls of the source. Some results are limits rather than exact numbers.

Data set [1] concerns the target T1, Peroxisome proliferator-activated receptor alpha (Homo sapiens, UniProt Q07869).
T1 sequence (Q07869 whole entry): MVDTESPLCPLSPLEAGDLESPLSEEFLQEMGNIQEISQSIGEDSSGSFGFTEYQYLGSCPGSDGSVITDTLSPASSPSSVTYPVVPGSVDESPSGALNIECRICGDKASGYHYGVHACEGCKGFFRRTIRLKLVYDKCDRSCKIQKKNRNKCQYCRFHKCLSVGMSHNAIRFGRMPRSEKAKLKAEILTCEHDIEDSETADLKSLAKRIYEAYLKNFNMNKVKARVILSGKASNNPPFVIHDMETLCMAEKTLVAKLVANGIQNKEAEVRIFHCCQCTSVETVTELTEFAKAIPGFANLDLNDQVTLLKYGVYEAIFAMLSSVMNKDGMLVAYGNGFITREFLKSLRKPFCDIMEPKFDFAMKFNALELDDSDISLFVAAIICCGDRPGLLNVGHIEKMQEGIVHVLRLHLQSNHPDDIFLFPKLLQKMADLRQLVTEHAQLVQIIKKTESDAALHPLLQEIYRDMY
Briefly: Agonist activity at PPARalpha (unknown origin). Put shortly: (§1)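 Single agonist-mode profiling at ten concentrations against FXR, PPARα, PPARγ and RXRα, run as an outside screening service.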

In data set [2] the target is T2, Peroxisome proliferator-activated receptor gamma (Homo sapiens, UniProt P37231).
T2 sequence (P37231 whole entry): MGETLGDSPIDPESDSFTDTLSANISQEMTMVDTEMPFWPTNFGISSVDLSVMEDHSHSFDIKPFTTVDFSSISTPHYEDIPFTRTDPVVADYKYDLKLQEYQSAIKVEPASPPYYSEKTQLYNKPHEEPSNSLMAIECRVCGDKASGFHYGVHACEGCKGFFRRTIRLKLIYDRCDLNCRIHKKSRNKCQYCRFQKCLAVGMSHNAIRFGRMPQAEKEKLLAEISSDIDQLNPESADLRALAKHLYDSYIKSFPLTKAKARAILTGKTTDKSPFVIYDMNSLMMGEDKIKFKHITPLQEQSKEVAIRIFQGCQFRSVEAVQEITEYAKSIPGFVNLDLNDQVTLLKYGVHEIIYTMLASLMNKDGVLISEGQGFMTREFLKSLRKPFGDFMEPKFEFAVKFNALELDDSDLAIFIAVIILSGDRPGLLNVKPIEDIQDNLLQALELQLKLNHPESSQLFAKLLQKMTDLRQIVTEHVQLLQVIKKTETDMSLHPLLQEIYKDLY
Put plainly: Agonist activity at PPARgamma (unknown origin). Put shortly: as §1

The nature of data set [3]: Half life in human hepatocytes at 1 uM. The format is ADME, cell-based, Hepatocyte. Put shortly:
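Freshly isolated human hepatocytes (0.5 x 10⁶ cells/ml) in Williams medium E with compound at 1 μM. Reaction started by adding cells. Sampled at 0, 10, 30 and 60 min in duplicate, quenched with acetonitrile containing warfarin, then LC-MS/MS.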

A short description of data set [4]: Fraction unbound in human plasma at 10 uM after 4 hrs by rapid equilibrium dialysis method. The class given is ADME, cell-free. Put shortly: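 Rapid equilibrium dialysis of pooled human plasma from two male and two female non-smoking donors. Compound typically 10 μM final, dialysed against isotonic phosphate buffer pH 7.4 at 37 °C for 4 h with rapid rotation. Proteins precipitated with methanol containing warfarin internal standard, then both compartments analysed by LC-MS/MS.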

Data set [5] in a line: Kinetic aqueous solubility of the compound in PBS at pH 7.4 after 2 hrs by LC-MS/MS analysis. The class given is physicochemical. As to conditions: read-out: Kinetic_solubility. In short, it runs like this: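 Kinetic solubility from a 10 mM DMSO stock diluted 1:100 (1% DMSO, maximum detectable 0.1 mM) into PBS pH 7.4 or HCl-adjusted PBS at about pH 1.2. Incubated at 37 °C for 2 h in sealed glass vials, centrifuged at 10000 x g, 37 °C, 20 min, then LC-MS/MS.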

A short description of data set [6]: Stability of the compound in human plasma after 4 hrs at 37 degC by mass spectrometric analysis. The format is ADME, cell-free. The settings on record: read-out: Stability. Put shortly: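 Plasma test solution (pooled human plasma, typically 10 μM compound) held at 37 °C for 4 h, matching the dialysis time. A reference sample was frozen immediately. Proteins precipitated with methanol containing warfarin, then LC-MS/MS. Stability expressed on a relative basis.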

Data set [7] has as its system Mus musculus. Briefly: Hypolipidemic activity in C57B16/J mouse assessed as reduction in plasma triglyceride level at 10 mg/kg, ip qd administered for 4 days followed by olive oil injection through oral gavage one hour post last dose measured at 180 mins. The format is functional, organism-based. In short, it runs like this: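 Female C57B16/J mice, 8-9 weeks, about 18 g, n = 8/group. Given 10 mg/kg i.p. once daily for 4 days, 0.5 ml in PBS pH 7.4 with 3% DMSO and 0.2% Triton X-100. Fasted 8 h before the last dose, then 0.2 ml oral olive oil gavage 1 h after it. Tail-vein EDTA plasma taken at baseline and every 60 min to 180 min. TG measured enzymatically, reported as mean ± SD.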

Data set [8] deals with T3, Lipoprotein lipase (Bos taurus) (UniProt P11151).
T3 sequence (whole entry): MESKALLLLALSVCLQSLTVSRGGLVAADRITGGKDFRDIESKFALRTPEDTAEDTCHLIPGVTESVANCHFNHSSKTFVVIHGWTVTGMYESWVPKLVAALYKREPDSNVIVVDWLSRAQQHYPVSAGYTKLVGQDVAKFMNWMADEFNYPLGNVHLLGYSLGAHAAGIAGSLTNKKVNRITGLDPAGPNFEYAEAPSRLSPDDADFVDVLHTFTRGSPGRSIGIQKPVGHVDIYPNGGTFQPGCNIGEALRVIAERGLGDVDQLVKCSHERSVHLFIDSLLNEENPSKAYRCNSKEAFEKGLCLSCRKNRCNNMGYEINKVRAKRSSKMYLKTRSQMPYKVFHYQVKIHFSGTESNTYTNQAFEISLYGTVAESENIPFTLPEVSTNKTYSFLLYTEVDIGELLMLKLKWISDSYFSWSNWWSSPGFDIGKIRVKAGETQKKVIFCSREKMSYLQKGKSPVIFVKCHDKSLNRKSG
Put plainly: Induction of bovine LPL stabilization using intralipid as substrate at 3.12 uM preincubated for 10 mins with human recombinant ANGPTL4 followed by substrate addition measured after 45 mins relative to control. Put shortly: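 Compound in DMSO in buffer (50 mM potassium phosphate pH 7.4, 0.15 M NaCl, 0.01% Triton X-100), with human ANGPTL4 N-terminal fragment (aa 26-184, 75 nM final) and bovine LPL (15 nM final). Preincubated 10 min at 25 °C with shaking. Stopped after 45 min with 2.5% Triton X-100, and NEFA measured enzymatically. Activity normalised between DMSO+LPL+ANGPTL4 (0%) and DMSO+LPL (100%).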

The nature of data set [9]: Apparent permeability across basolateral to apical side in human Caco2 cells at 10 uM after 15 to 60 mins. The class given is ADME, cell-based. The settings on record: Caco-2. (In general: Caco-2 cells form a polarised layer with tight junctions and transporters.)

Turning to `Cc1ccc(NC(=O)c2cc(-n3cc4ccc(C(=O)O)cc4n3)ccc2N2CCCCC2)cc1`, the EC50 in [1] and in [2] was above 100 µM in each case. Also, the half-life at 1 µM in data set [3] was above 2 h. In data set [4], this compound gave a Fu below 0.01%. In addition, in [5], the solubility kinetic at 2 h is below 2 µM. Moreover, in [6], the remaining at 4 h was determined as 96%. The outcome in data set [7] was Active. Besides, in data set [8], the result was inactive. In addition, the Papp B→A at 10 µM in data set [9] was found to be 31 ×10⁻⁶ cm/s.
